Experimental data reported in ChEMBL document CHEMBL1140767, “Discovery and structure-activity relationship of N-phenyl-1H-pyrazolo[3,4-b]quinolin-4-amines as a new series of potent apoptosis inducers” (Bioorg Med Chem, 2008).
Several values for one entry are separate records, joined by “and”; a condition that tells them apart may be missing. Equal entries are not always repeated.

Experiments:
T47D [1] = assay: Antiproliferation activity against human T47D cells; assay type: functional
Procedure, shortened: (§1)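 Cells in RPMI-1640 + 10% FCS, 5% CO2, 37 °C. Seeded at 4.4 × 10^4 cells/mL in 96-well plates and exposed to compound at 0.001–10 µM final (1% DMSO) for 48 h at 37 °C. Viability read by CellTiter-Glo luminescence. A 0.5 h plate gave the initial-cell baseline and untreated wells gave maximal proliferation. GI50 is the mean of ≥3 experiments ± SEM.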

SNU-398 [2] = assay: Antiproliferation activity against human SNU398 cells; assay type: functional; procedure, shortened: as §1
SNU-398 [3] = assay: Induction of apoptosis in human SNU398 cells assessed as caspase-3 activation; assay type: functional, cell-based
Procedure, shortened: (§2)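 Cells grown in RPMI-1640 + 10% FCS, trypsinized, and resuspended at 0.65 × 10^6 cells/mL. Treated in 384-well plates with 0.005–10 µM final compound (1% DMSO) for 24 h. N-(Ac-DEVD)-N'-ethoxycarbonyl-R110 substrate was then added, and fluorescence (ex 485/em 525 nm) was read at 0 and 3 h. Activity is the net RFU ratio of test to control. EC50 from a sigmoidal fit at 50% maximal response; mean of ≥3 experiments ± SEM.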

T47D [4] = assay: Induction of apoptosis in human T47D cells assessed as accumulation at S phase at […] after 24 hrs; assay type: functional
Procedure, shortened: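 T47D cells treated with 50 nM compound, or DMSO as control, for 24 h or 48 h at 37 °C. Cells then stained with propidium iodide and analysed by flow cytometry for DNA-content histograms. Sub-diploid DNA content was taken to indicate apoptotic cells.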

HCT-116 [5] = assay: Induction of apoptosis in human HCT116 cells assessed as caspase-3 activation; assay type: functional, cell-based; procedure, shortened: as §2
T47D [6] = assay: Induction of apoptosis in human T47D cells assessed as caspase-3 activation; assay type: functional, cell-based; procedure, shortened: as §2
HCT-116 [7] = assay: Antiproliferation activity against human HCT116 cells; assay type: functional; procedure, shortened: as §1

GI50 (T47D [1])	GI50 (SNU-398 [2])	EC50 (SNU-398 [3])	EC50 (HCT-116 [5])	EC50 (T47D [6])	GI50 (HCT-116 [7])	Compound	Activity (T47D [4])
26 nM	16 nM	34 nM	64 nM	71 nM	42 nM	CCC(=O)c1ccc(Nc2c3ccccc3nc3c2c(C)nn3C)cc1	13.6% and 7.6% and 18.8%
–	–	> 10000 nM	> 10000 nM	> 10000 nM	–	CC(=O)c1ccc(Oc2c3ccccc3nc3c2c(C)nn3C)cc1	–
–	–	> 10000 nM	> 10000 nM	> 10000 nM	–	Cc1nn(C)c2nc3ccccc3c(Nc3ccc(C(N)=O)cc3)c12	–
–	–	150 nM	190 nM	210 nM	–	CCC(=O)c1ccc(Nc2c3ccccc3nc3c2c(C)nn3CC)cc1	–
–	–	270 nM	660 nM	520 nM	–	CC(=O)c1ccc(Nc2c3ccccc3nc3c2c(C)nn3C)cc1	–
–	–	> 10000 nM	> 10000 nM	> 10000 nM	–	CC(=O)c1ccc(Nc2c3ccccc3nc3c2c(C(C)C)nn3C)cc1	–
–	–	270 nM	670 nM	540 nM	–	COC(=O)c1ccc(Nc2c3ccccc3nc3c2c(C)nn3C)cc1	–
560 nM	170 nM	440 nM	660 nM	450 nM	500 nM	CC(=O)c1cccc(Nc2c3c(nc4ccccc24)CCC3)c1	–
–	–	480 nM	1250 nM	1010 nM	–	COc1ccc(Nc2c3ccccc3nc3c2c(C)nn3C)cc1	–
–	–	660 nM	940 nM	1110 nM	–	CC(=O)c1ccc(Nc2c3cccc(C)c3nc3c2c(C)nn3C)cc1	–
–	–	4990 nM	6670 nM	5470 nM	–	COc1ccc(Sc2c3ccccc3nc3c2c(C)nn3C)cc1	–
–	–	> 10000 nM	> 10000 nM	> 10000 nM	–	Cc1nn(C)c2nc3ccccc3c(Nc3ccc(C(=O)O)cc3)c12	–
–	–	730 nM	1360 nM	1150 nM	–	CC(=O)c1ccc(Nc2c3ccccc3nc3c2cnn3C)cc1	–
–	–	> 10000 nM	> 10000 nM	> 10000 nM	–	CC(=O)c1ccc(Nc2c3cc(C)ccc3nc3c2c(C)nn3C)cc1	–
590 nM	140 nM	53 nM	330 nM	140 nM	930 nM	CCC(O)c1ccc(Nc2c3ccccc3nc3c2c(C)nn3C)cc1 (stereo not drawn)	–
–	–	270 nM	480 nM	510 nM	–	CCC(=O)c1ccc(Nc2c3cccc([N+](=O)[O-])c3nc3c2c(C)nn3C)cc1	–
–	–	> 10000 nM	> 10000 nM	7260 nM	–	COc1cccc(Nc2c3ccccc3nc3c2c(C)nn3C)c1	–
> 10000 nM	> 10000 nM	> 10000 nM	> 10000 nM	> 10000 nM	> 10000 nM	COc1ccc(Nc2c3ccccc3nc3[nH]nc(C)c23)cc1	–
–	–	240 nM	390 nM	440 nM	–	Cc1nn(C)c2nc3ccccc3c(Nc3ccc(C(=O)C(C)C)cc3)c12	–
–	–	1330 nM	6080 nM	5210 nM	–	COC(=O)c1ccc(N(C)c2c3ccccc3nc3c2c(C)nn3C)cc1	–
